The record followed here is PMC8001668 (International Journal of Nanomedicine, 2021).

The subject of data set [1] is MCF-7 cells. Briefly: In vitro cytotoxicity, MTT assay. Type of data set: cell-based, Human. As to conditions: for IC50: Homo sapiens. Background: Formazan colour is commonly taken as a measure of viable cells.
The test system of data set [2] is MDA-MB-231 cells. Kind of data set: In vitro cytotoxicity, MTT assay. The data set is classed as cell-based, Human. Conditions: for IC50: Homo sapiens.
The next data set can be described thus: Plasma pharmacokinetics. Type of data set: in vivo. Conditions: SD rats plasma, intraperitoneal, free group received DAS + ROZ. The method in brief: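 Female SD rats (5 per group) got an intraperitoneal dose of either the free two-drug combination or the micelle formulation, at 5 mg/kg of the kinase inhibitor. Blood (0.3 mL) was taken from 0 min to 24 h and spun at 4000 rpm for 10 min. Plasma (100 µL) was mixed with methanol (300 µL) plus diclofenac sodium internal standard, spun, and analysed by HPLC. Parameters were derived from the concentration–time data.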

Data set [3] deals with MCF-7 cells. Briefly: Transwell migration experiment. Conditions: 24 h treatment. The data set is classed as cell-based, Human.
In data set [4] the test system is MDA-MB-231 cells. Briefly: Transwell migration experiment. The data set is classed as cell-based, Human. Conditions: 24 h treatment.

Structures are written as SMILES.

As for `Cc1nc(Nc2ncc(C(=O)Nc3c(C)cccc3Cl)s2)cc(N2CCN(CCO)CC2)n1` [DAS, Dasatinib], the IC50 (commonly the midpoint of a concentration-inhibition curve) in the data set on MCF-7 cells [1] (MCF7, 24 h) came out at 52 ± 6.83 µM; in the data set on MCF-7 cells [1] (MCF7, 48 h), 31.2 ± 2.8 µM; in the data set with MDA-MB-231 cells [2] (MDA-MB-231, 24 h) it was 73.6 ± 3.8 µM; in the data set with MDA-MB-231 cells [2] (MDA-MB-231, 48 h) it was 64.7 ± 2.63 µM. Besides, in “Plasma pharmacokinetics” (DAS 5 mg/kg), the “AUC0-∞ of DAS” value turned out to be 2380 ± 1120 ng·h/mL. The “AUC0–24 of DAS” value in the data set “Plasma pharmacokinetics” (DAS 5 mg/kg) stood at 2260 ± 930 ng·h/mL.

On to `CN(CCOc1ccc(CC2SC(=O)NC2=O)cc1)c1ccccn1` (centres unmarked) [ROZ, rosiglitazone], for which the IC50 in the data set on MCF-7 cells [1] (MCF7, 48 h) is 102 ± 6.2 µM; in the data set on MDA-MB-231 cells [2] (MDA-MB-231, 48 h) it was 259 ± 27.5 µM. In addition, the cell survival rate entry with MCF-7 cells [1] (MCF-7 cells, 24 h incubation) is recorded as “higher than 90%”; in the data set with MDA-MB-231 cells [2] (MDA-MB-231 cells, 24 h incubation), “higher than 90%”. The “number of cells penetrating the membrane (migration)” value in the data set on MCF-7 cells [3] and in the data set with MDA-MB-231 cells [4] was “significantly reduced” throughout. Besides, in the data set “Plasma pharmacokinetics” (DAS dose 5 mg/kg), the “AUC0–24 of ROZ” value is 41060 ± 10850 ng·h/mL. For the same compound, the “AUC0–∞ of ROZ” value in the data set “Plasma pharmacokinetics” (DAS dose 5 mg/kg) came out at 41340 ± 10680 ng·h/mL.
